From ChEMBL document CHEMBL2151029, “Synthesis of N-(5-chloro-6-(quinolin-3-yloxy)pyridin-3-yl)benzenesulfonamide derivatives as non-TZD peroxisome proliferator-activated receptor γ (PPARγ) agonist” (Eur J Med Chem, 2012)

Key:
[1] = molecular target: T1, Peroxisome proliferator-activated receptor gamma (Homo sapiens) (UniProt P37231); assay: Agonist activity at human PPARgamma receptor expressed in HEK293 cells at 10 uM relative to PPARgamma full agonist at 1 uM
T1 sequence (whole entry): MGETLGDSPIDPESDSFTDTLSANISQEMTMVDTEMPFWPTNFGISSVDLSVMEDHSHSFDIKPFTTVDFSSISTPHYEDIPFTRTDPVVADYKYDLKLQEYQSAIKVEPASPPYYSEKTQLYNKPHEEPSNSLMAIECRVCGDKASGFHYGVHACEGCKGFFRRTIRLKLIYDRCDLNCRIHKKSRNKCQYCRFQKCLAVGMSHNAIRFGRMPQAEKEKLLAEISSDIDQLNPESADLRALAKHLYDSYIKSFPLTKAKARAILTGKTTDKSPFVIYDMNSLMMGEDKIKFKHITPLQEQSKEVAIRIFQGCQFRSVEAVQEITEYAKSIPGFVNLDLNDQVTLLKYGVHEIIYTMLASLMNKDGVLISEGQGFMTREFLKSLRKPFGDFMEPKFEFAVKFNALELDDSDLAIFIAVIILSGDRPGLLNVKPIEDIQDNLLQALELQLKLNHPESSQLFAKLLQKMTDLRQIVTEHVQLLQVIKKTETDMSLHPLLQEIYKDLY

[2] = molecular target: T2, Peroxisome proliferator-activated receptor gamma (Mus musculus) (UniProt P37238); assay: Agonist activity at PPARgamma receptor in mouse 3T3-L1 cells assessed as adipogenesis at 20 ug/mL relative to insulin; format: functional, cell-based
T2 sequence (whole entry): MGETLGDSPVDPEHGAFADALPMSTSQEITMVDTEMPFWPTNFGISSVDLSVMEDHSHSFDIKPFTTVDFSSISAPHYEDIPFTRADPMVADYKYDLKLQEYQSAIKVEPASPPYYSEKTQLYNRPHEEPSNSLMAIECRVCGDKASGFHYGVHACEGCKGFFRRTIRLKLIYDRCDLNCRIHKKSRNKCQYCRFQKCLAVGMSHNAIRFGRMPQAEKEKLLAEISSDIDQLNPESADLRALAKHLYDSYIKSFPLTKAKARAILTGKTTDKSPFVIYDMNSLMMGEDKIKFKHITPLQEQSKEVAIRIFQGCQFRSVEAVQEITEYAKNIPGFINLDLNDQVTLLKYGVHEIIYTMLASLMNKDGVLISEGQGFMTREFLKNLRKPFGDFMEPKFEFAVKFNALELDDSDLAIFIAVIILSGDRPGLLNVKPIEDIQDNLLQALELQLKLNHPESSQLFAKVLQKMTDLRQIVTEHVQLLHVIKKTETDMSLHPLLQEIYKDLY
Outline: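 3T3-L1 cells were treated with compound at 20 µg/ml in the presence of insulin and adipogenesis was measured. The response to a potent PPARγ full agonist at 1 µM was set as 100%. Emax (%) is the maximal adipogenic activity with test compound.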

Mus musculus [3] = assay: Antihyperglycemic activity in db/db mouse assessed as plasma glucose reduction at 5 mg/kg administered BID for 10 days relative to control; format: functional; design: scale not given: the % may be the effect or the level left
Outline: (§1)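 Male db/db mice, 5 to 7 weeks old and bred in-house, were fed a chow diet and dosed b.i.d. for 10 days. Plasma glucose and body weight gain were assessed at the end of the study.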

[4] = Clearance in db/db mouse at 100 mg/kg, po; format: ADME, organism-based; design: dose 100 mg/kg, route oral; details: in vivo
Outline: (§2)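 Female db/db mice received a single 100 mg/kg oral dose as a suspension in 0.5% CMC and Tween 80 (10 mL/kg), n = 4 per time point. Blood was drawn at 0.08 to 8.0 h and plasma was kept at -80 °C. Compound levels were measured by HPLC. Parameters came from non-compartmental analysis: Cmax and Tmax read directly, λz from terminal log-linear regression, T1/2 = 0.693/λz.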

Mus musculus [5] = assay: Volume of distribution in db/db mouse at 100 mg/kg, po; format: ADME, organism-based; design: dose 100 mg/kg, route oral; details: in vivo
Outline: as §2

[6] = Drug excretion in db/db mouse assessed as elimination rate constant at 100 mg/kg, po; format: ADME, organism-based; design: dose 100 mg/kg, route oral; details: in vivo
Outline: as §2

[7] = AUC (0 to 8 hrs) in db/db mouse at 100 mg/kg, po; format: ADME, organism-based; design: time < 8 hr, dose 100 mg/kg, route oral; details: plasma
Outline: as §2

[8] = Cmax in db/db mouse at 100 mg/kg, po; format: ADME, organism-based; design: dose 100 mg/kg, route oral; details: in vivo
Outline: as §2

[9] = Tmax in db/db mouse at 100 mg/kg, po; format: ADME, organism-based; design: dose 100 mg/kg, route oral; details: in vivo
Outline: as §2

[10] = Terminal elimination half life in db/db mouse at 100 mg/kg, po; format: ADME, organism-based; design: dose 100 mg/kg, route oral; details: in vivo, read-out: beta t1/2 (converted)
Outline: as §2

Mus musculus [11] = assay: Antihyperglycemic activity in db/db mouse assessed as plasma glucose reduction at 50 mg/kg administered BID for 10 days relative to control; format: functional; design: scale not given: the % may be the effect or the level left
Outline: as §1

Mus musculus [12] = assay: Toxicity in db/db mouse assessed as body weight gain at 50 mg/kg administered BID relative to control; format: organism-based; design: dose 50 mg/kg; details: in vivo
Outline: as §1

| Emax [1] | Emax [2] | Compound | other results |
| --- | --- | --- | --- |
| 50% | 75% | O=S(=O)(Nc1cnc(Oc2cnc3ccccc3c2)c(Cl)c1)c1cccc(C(F)(F)F)c1 |  |
| 56% | 35% | O=S(=O)(Nc1cnc(Oc2cnc3ccccc3c2)c(Cl)c1)c1ccc(Cl)c(Cl)c1 |  |
| 62% | 80% | O=S(=O)(Nc1cnc(Oc2cnc3ccccc3c2)c(Cl)c1)c1cccc(F)c1 |  |
| 43% | 95% | Cc1ccccc1S(=O)(=O)Nc1cnc(Oc2cnc3ccccc3c2)c(Cl)c1 |  |
| 32% | 56% | O=S(=O)(Nc1cnc(Oc2cnc3ccccc3c2)c(Cl)c1)c1ccc(F)cc1F |  |
| 31% | 67% | Cc1ccc(S(=O)(=O)Nc2cnc(Oc3cnc4ccccc4c3)c(Cl)c2)c(C)c1 |  |
| 86% | 57% | O=S(=O)(Nc1cnc(Oc2cnc3ccccc3c2)c(Cl)c1)c1ccc(C(F)(F)F)cc1Cl |  |
| 28% | 56% | O=S(=O)(Nc1cnc(Oc2cnc3ccccc3c2)c(Cl)c1)c1ccc(F)c(Cl)c1 |  |
|  |  | CN(CCOc1ccc(CC2SC(=O)NC2=O)cc1)c1ccccn1 (stereo not given) [ROSIGLITAZONE] | Activity (Mus musculus [3]): 52% |
| 86% | 95% | O=S(=O)(Nc1cnc(Oc2cnc3ccccc3c2)c(Cl)c1)c1ccc(F)c(F)c1 | CL/F [4]: 31.2 mL/min/kg; Vd (Mus musculus [5]): 4.78 L/kg; k el [6]: 0.000108 s⁻¹; AUC(0-t) at 8 h [7]: 25400 ng·h/mL; Cmax [8]: 8330 ng/mL; Tmax [9]: 0.5 h; half-life [10]: 1.76 h |
| 71% | 54% | COc1ccc(OC)c(S(=O)(=O)Nc2cnc(Oc3cnc4ccccc4c3)c(Cl)c2)c1 |  |
| 93% | 60% | COc1ccc(S(=O)(=O)Nc2cnc(Oc3cnc4ccccc4c3)c(Cl)c2)cc1OC | CL/F [4]: 4.67 mL/min/kg; Vd (Mus musculus [5]): 1.23 L/kg; Activity (Mus musculus [11]): 40%; k el [6]: 6.39e-05 s⁻¹; AUC(0-t) at 8 h [7]: 146000 ng·h/mL; Activity (Mus musculus [12]): 9%; Cmax [8]: 33900 ng/mL; Tmax [9]: 0.25 h; half-life [10]: 2.99 h |
| 39% | 51% | O=S(=O)(Nc1cnc(Oc2cnc3ccccc3c2)c(Cl)c1)c1ccc(F)cc1Cl |  |
| 36% | 90% | Cc1cccc(S(=O)(=O)Nc2cnc(Oc3cnc4ccccc4c3)c(Cl)c2)c1 |  |
| 83% | 73% | Cc1cc(F)ccc1S(=O)(=O)Nc1cnc(Oc2cnc3ccccc3c2)c(Cl)c1 |  |
